Screening results (PubChem)
ALR inh: inhibitors of human ALR sulfhydryl oxidase, primary screen, biochemical, H2O2 detection, HRP-luminol luminescence, single point | purified ALR, DTT oxidation | inhibition, % (no concentration beside the values) | 290,000 compounds, 3.8% hits;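 active = mean replicate inhibition above about 79%, with every replicate also reaching it, limit read from the data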
DYRK1A inh: rat Dyrk1A kinase inhibitors, primary screen, biochemical, single point, plate reader | Dual specificity tyrosine-phosphorylation-regulated kinase 1A (Rattus norvegicus), Q63470 | ADP-Glo luminescence, NFATc1 peptide | inhibition, % at 12.5 µM | 310,000 compounds, 0.43% hits | AID 504441, 2011; in the data active = inhibition above about 50%
Rtt109 Vps75: inhibitors of C. albicans Rtt109/Vps75 HAT, primary screen, biochemical, ThioGlo CoA-SH fluorescence, plate reader; Histone acetyltransferase RTT109 (Candida albicans (strain SC5314 / ATCC MYA-2876)), …; 330,000 compounds, 0.16% hits; purified Rtt109/Vps75, 4 h; inhibition, % at 34.9 µM; AID 540336, 2011;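 active = inhibition of at least 50% in every replicate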
Target sequence (Q5AAJ8 whole entry, looked up): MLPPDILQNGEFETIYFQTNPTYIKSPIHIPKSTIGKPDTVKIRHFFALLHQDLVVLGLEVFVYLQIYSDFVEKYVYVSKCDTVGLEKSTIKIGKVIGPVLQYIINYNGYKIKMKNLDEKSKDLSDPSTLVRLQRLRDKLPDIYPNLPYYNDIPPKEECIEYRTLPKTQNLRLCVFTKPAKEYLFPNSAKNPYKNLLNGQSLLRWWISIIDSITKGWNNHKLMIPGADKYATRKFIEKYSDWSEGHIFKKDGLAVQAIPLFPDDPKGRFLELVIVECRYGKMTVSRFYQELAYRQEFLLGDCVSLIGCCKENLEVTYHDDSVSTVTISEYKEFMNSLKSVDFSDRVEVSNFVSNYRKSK
CAL PDZ FP-1: CAL PDZ peptide-binding inhibitors, primary screen, biochemical, fluorescence polarization, Cer-tagged CAL PDZ, HTS; AID 504414, 2011; inhibition, % at 20 µM; 330,000 compounds, 0.02% hits; purified CAL PDZ, TMR-peptide fluorescence polarization, 1 h;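 active = highest replicate inhibition of at least 40%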
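System: tagged CAL PDZ domain. Schedule: 1 h room-temperature incubation prior to read. Signal: fluorescence polarization (mP). Measure: percent inhibition from loss of millipolarization.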
CAL PDZ FP-2: untagged CAL PDZ binding inhibitors, primary screen, biochemical, fluorescence polarization, HTS. Golgi-associated PDZ and coiled-coil motif-containing protein (Homo sapiens), Q9HD26. purified CAL PDZ, TMR-peptide fluorescence polarization, 1 h. inhibition, % at 24.9 µM. 300,000 compounds, 0.92% hits. AID 602252, 2012;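 active = mean inhibition of at least 30% with at least half of replicates also reaching 30%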
Each line names hits and unclear results; the compound was inactive in the other large screens. In the library only some 4.3% were active in any assay of this set; here they are far more common.

Cc1cc(=O)[nH]c(SCC(=O)Nc2nnc(CC(C)C)s2)n1	none (no result: CAL PDZ FP-2)
CCN(CC(=O)Nc1c(F)cccc1F)C(=O)CSCC(=O)Nc1cccc(C)c1	CAL PDZ FP-2 78
C=CCn1c(N)c(C(=O)Nc2ccccc2OC)sc1=S	ALR inh 98 (no result: CAL PDZ FP-2)
O=C1CCc2cc(S(=O)(=O)Nc3ccc(F)cc3)ccc2N1	none (no result: DYRK1A inh)
CCCn1ncc2c(Nc3ccc(C)c(C)c3)ncnc21	ALR inh 96
Cc1ccc(NC(=O)CSc2nnc(C)c(=O)[nH]2)cc1C	ALR inh 95
CC(c1ccon1)N(C)Cc1cn(C)nc1-c1cccc(Cl)c1 (centres undefined)	none
O=C(CSc1nnnn1Cc1ccccc1)Nc1cccc(F)c1	none (no result: ALR inh)
CN(C)c1ccc(Nc2ncnc3ccc(Br)cc23)cc1	none (no result: ALR inh)
O=C(O)/C=C/C(=O)N1Cc2cc3ccccc3nc2C1	none
Nc1c(C(=O)NCC2CCCO2)sc(=S)n1-c1ccccc1 (centres undefined)	ALR inh 85
Oc1ccc(/C=N/Nc2ncnc3nc[nH]c23)cc1	none (no result: ALR inh)
CCn1nc(CC(C)C)cc1C(=O)N1CCCC(Nc2ccc(OC)cc2)C1 (centres undefined)	ALR inh 98
Nc1ccccc1OCCOCCOCCOc1ccccc1N	ALR inh 96.8
O=C(CNC(=O)c1ccc2c(c1)OCCO2)N/N=C/c1ccc(Cl)cc1	CAL PDZ FP-2 70
COc1cccc(/C=N/n2c(-c3cc(C)[nH]n3)n[nH]c2=S)c1	none (no result: ALR inh, DYRK1A inh)
COc1ccc(/C=N/NC(=O)c2ccco2)cc1Cn1nc(C)c([N+](=O)[O-])c1C	none (no result: DYRK1A inh)
O=C(NCCN1CCOCC1)c1ccc2c(c1)N(Cc1ccccc1)C(=O)CS2	none (no result: CAL PDZ FP-2)
O=C(CNC(=O)c1ccc(Cl)cc1)NC(CO)c1ccccc1 (centres undefined)	none
O=C1COc2ccc(C(=O)/C=C/c3ccccc3)cc2N1	ALR inh 97.1
Cc1ccc(CSC(Nc2ccc(F)cc2)=C(C#N)C#N)cc1	none
CC(=O)N1CCN(C2=NC(=O)/C(=C\c3cccs3)S2)CC1	none
COc1cccc(/C=C2\SC(=S)N(CCCC(=O)N3CCCCC3CCO)C2=O)c1 (centres undefined)	CAL PDZ FP-2 88
CN(C)c1ccc(CNc2ccc3c(c2)ncn3C(C)(C)C)cc1	ALR inh 93
COc1ccccc1-c1ccc(SCc2ccc(F)cc2)nn1	CAL PDZ FP-2 80
O=c1cc(NCc2ccccc2)[nH]c(=O)[nH]1	none
COc1ccc(C)cc1NC(=O)CN1C(=O)COc2ccc(S(=O)(=O)N3CCCCC3)cc21	none
COC(=O)[C@]1(C)N[C@H](CN(C)C(=O)c2ccc(C)cc2)[C@@H]2C(=O)N(C)C(=O)[C@@H]21	none (no result: ALR inh, DYRK1A inh)
CC1CN(C(=O)N2CCCCC2)CCN1C(=O)N1CCCCC1 (centres undefined)	none
COc1ccccc1NS(=O)(=O)c1cccc(C(=O)N/N=C2\CC(=O)CC(C)(C)C2)c1	ALR inh 92
Cn1c(CSCc2ccccc2)nnc1SCC(=O)Nc1ccc(C(=O)O)cc1	none
COc1cc(OC)cc(-c2cn[nH]c2N)c1	ALR inh 99
CN(C)/C=C1\N=C(c2cccs2)OC1=O	ALR inh 93.1 (no result: CAL PDZ FP-1)
CC(=O)Nc1ccc(S(=O)(=O)Nc2ccccc2C(=O)N2CCCC2)cc1	none
Cc1[nH]n2c(=O)cc(-c3ccc([N+](=O)[O-])cc3)nc2c1-c1ccccc1	ALR inh 89.3
O=C(CCN1C(=O)C2CCCCC2C1=O)Nc1ccc(F)c(F)c1F (centres undefined)	none (no result: CAL PDZ FP-2)
O=C(NCCN1CCOCC1)c1ccc2c(c1)N(Cc1ccccc1)CCS2	ALR inh 100 (no result: CAL PDZ FP-2)
CC(=O)Nc1c(O)nc(SCC(=O)Nc2ccc(C(C)=O)cc2)[nH]c1=O	ALR inh 98.4
CCOC(=O)CSc1ccc(-c2nc3cc(C)c(C)cc3[nH]2)cn1	none
Cc1cc2nc(-c3ccc(SCC(=O)N4CCOCC4)nc3)[nH]c2cc1C	ALR inh inconclusive (no result: CAL PDZ FP-2)
CCOc1cc(/C=N/NC(=O)C(N)=O)cc(Br)c1O	ALR inh 91.0 (no result: Rtt109 Vps75)
